Measured values reported in ChEMBL document CHEMBL1153344, “Synthesis of casimiroin and optimization of its quinone reductase 2 and aromatase inhibitory activities” (J Med Chem, 2009).

Tests used:
[1] = target: T1, Aromatase (Homo sapiens, UniProt P11511)
T1 sequence (P11511 whole entry): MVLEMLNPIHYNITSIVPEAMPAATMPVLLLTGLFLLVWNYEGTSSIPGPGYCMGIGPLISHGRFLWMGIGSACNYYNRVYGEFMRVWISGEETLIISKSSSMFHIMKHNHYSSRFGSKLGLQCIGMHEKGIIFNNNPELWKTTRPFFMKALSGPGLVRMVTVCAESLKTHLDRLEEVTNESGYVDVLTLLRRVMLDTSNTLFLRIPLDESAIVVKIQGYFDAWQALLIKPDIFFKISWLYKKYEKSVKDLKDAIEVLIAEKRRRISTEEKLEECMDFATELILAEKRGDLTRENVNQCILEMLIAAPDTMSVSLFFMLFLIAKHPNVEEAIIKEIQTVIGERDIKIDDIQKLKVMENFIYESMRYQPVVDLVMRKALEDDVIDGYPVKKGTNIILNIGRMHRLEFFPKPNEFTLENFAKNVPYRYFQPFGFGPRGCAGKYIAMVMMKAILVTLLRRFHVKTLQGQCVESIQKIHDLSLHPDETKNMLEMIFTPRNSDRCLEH

[2] = tested on: MCF7; assay: Cytotoxicity against human MCF7 cells after 72 hrs by sulforhodamine B assay; type: functional, cell-based; conditions: MCF7, 72 h
Outline: (§1)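 Cells seeded at 5.0×10^4 cells/mL in 96-well plates, given compound in 10% DMSO (10 µL) for final 0–20 µg/mL, 72 h incubation; zero-day control plate 30 min at 37 °C. Fixed with cold 50% TCA 30 min at 4 °C, stained 0.4% sulforhodamine B in 1% acetic acid 30 min, dye solubilized in 10 mM Tris base pH 10, absorbance 515 nm.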

[3] = Cytotoxicity against human Lu cells after 72 hrs by sulforhodamine B assay; type: functional, cell-based
Outline: as §1

[4] = Cytotoxicity against mouse Hepa-1c1c7 cells after 72 hrs by sulforhodamine B assay; type: functional, cell-based; conditions: Hepa-1c1c7, 72 h
Outline: as §1

[5] = target: T2, Ribosyldihydronicotinamide dehydrogenase [quinone] (Homo sapiens, UniProt P16083); assay: Inhibition of human quinone reductase 2 expressed in Escherichia coli BL21(DE3) incubated at 23 degC by MTT assay
T2 sequence (P16083 whole entry): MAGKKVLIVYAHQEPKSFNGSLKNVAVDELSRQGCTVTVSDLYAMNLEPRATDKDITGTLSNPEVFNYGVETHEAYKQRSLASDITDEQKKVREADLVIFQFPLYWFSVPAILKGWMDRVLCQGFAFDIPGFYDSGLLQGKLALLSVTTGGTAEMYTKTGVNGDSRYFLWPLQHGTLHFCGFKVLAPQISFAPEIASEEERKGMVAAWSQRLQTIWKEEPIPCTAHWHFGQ

[6] = tested on: LNCaP; assay: Cytotoxicity against human LNCAP cells after 72 hrs by sulforhodamine B assay; type: functional, cell-based
Outline: as §1

IC50 [1]	IC50 [5]	Compound	IC50 [2]	IC50 [3]	IC50 [4]	IC50 [6]
> 126 µM	> 500 µM	Cc1cc(=O)[nH]c2ccccc12	> 126 µM	> 126 µM	> 126 µM	> 126 µM
0.1 µM	10.8 µM	COc1cc(OC)c2c(c(C)cc(=O)n2C)c1OC	> 76 µM	68.5 µM	70.7 µM	> 76 µM
> 98.4 µM	> 500 µM	Cc1cc(=O)n(C)c2c1C(=O)C=CC2=O	60.5 µM	49.2 µM	54.1 µM	58.1 µM
5.76 µM	9.3 µM	COc1ccc2c(C)cc(=O)n(C)c2c1OC	> 85.8 µM	> 85.8 µM	> 85.8 µM	> 85.8 µM
> 98.5 µM	10.8 µM	Cc1cc(=O)[nH]c2c3c(ccc12)OCO3	> 98.5 µM	> 98.5 µM	> 98.5 µM	> 98.5 µM
0.96 µM	4.1 µM	COc1ccc(OC)c2c1c(C)cc(=O)n2C	> 85.7 µM	> 85.7 µM	> 85.7 µM	> 85.7 µM
0.96 µM	1.9 µM	COc1cc(OC)c2c(c1)c(C)cc(=O)n2C	> 85.8 µM	> 85.8 µM	> 85.8 µM	> 85.8 µM
2.02 µM	5.8 µM	COc1cccc2c(C)cc(=O)n(C)c12	> 98.5 µM	> 98.5 µM	> 98.5 µM	> 98.5 µM

Further lines, the compound ahead of its results:

Compound	IC50 [1]	IC50 [5]	IC50 [2]	IC50 [3]	IC50 [4]	IC50 [6]
COc1cccc2c(C)cc(=O)[nH]c12	> 106 µM	24.1 µM	> 106 µM	> 106 µM	> 106 µM	> 106 µM
COc1cc2c(C)cc(=O)[nH]c2c(OC)c1OC	18.5 µM	10 µM	> 80.3 µM	> 80.3 µM	> 80.3 µM	> 80.3 µM
COc1c(OC)c(OC)c2c(c(C)cc(=O)n2C)c1OC	0.76 µM	> 500 µM	> 68.2 µM	> 68.2 µM	> 68.2 µM	> 68.2 µM
COc1cc(OC)c2[nH]c(=O)cc(C)c2c1	> 91.3 µM	8.8 µM	> 91.3 µM	> 91.3 µM	> 91.3 µM	> 91.3 µM
COc1cc2c(C)cc(=O)n(C)c2c(OC)c1OC	2.72 µM	7 µM	> 76 µM	> 76 µM	> 76 µM	> 76 µM
Cc1cc(=O)n(C)c2c3c(ccc12)OCO3	1.25 µM	6.2 µM	> 92.1 µM	> 92.1 µM	> 92.1 µM	> 92.1 µM
COc1ccc(OC)c2c(C)cc(=O)[nH]c12	26.8 µM	10.8 µM	> 91.2 µM	> 91.2 µM	> 91.2 µM	> 91.2 µM
COc1cc(OC)c2[nH]c(=O)cc(C)c2c1OC	14.8 µM	6 µM	43 µM	35.3 µM	34.5 µM	45.8 µM
COc1c(OC)c(OC)c2c(C)cc(=O)[nH]c2c1OC	5.68 µM	> 500 µM	> 71.7 µM	> 71.7 µM	> 71.7 µM	> 71.7 µM
COc1ccc2c(C)cc(=O)[nH]c2c1OC	31.5 µM	29.3 µM	> 91.3 µM	> 91.3 µM	> 91.3 µM	> 91.3 µM
Cc1cc(=O)n(C)c2ccccc12	> 116 µM	18.2 µM	> 116 µM	> 116 µM	> 116 µM	> 116 µM
COc1cc(=O)n(C)c2c3c(ccc12)OCO3 [CASIMIROIN]	3.92 µM	54.1 µM	> 85.8 µM	> 85.8 µM	> 85.8 µM	> 85.8 µM
